Legend:
[1] = biological target: Mitogen-activated protein kinase 1 (Homo sapiens) (UniProt P28482); test: clock period lengtheners with kinase target profiling – cell-based, U2OS Bmal1-dLuc, CKIdelta, CKIalpha, ERK2, CDK7, mechanism study for circadian clock modulator project, late-stage follow-up (AID 493019); conditions: U2OS Bmal1-dLuc circadian period lengthening, luminescence; measured here: ERK2 in vitro kinase
Outline: (§1)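 System: U2OS osteosarcoma cells carrying Bmal1-dLuc reporter, plus in vitro kinases / Also added: ATP at 5 µM final in kinase reactions / Compound dosing: 10-point dilutions for period assay / Times: reporter 5 days, kinases 3 h, 30 °C / Detection: luciferase luminescence every 100 min, Kinase-Glo residual-ATP luminescence for kinases / Read-out: Period-lengthening concentrations and kinase IC50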

[2] = biological target: Cyclin-dependent kinase 7 (Homo sapiens) (UniProt P50613); test: as above; conditions: U2OS Bmal1-dLuc circadian period lengthening, luminescence; measured here: CDK7 in vitro kinase
Outline: as §1

[3] = biological target: Casein kinase I isoform alpha (Homo sapiens) (UniProt P48729); test: as above; conditions: U2OS Bmal1-dLuc circadian period lengthening, luminescence; for IC50: measured here: CKIalpha in vitro kinase
Outline: as §1

[4] = biological target: Casein kinase I isoform delta (Homo sapiens) (UniProt P48730); test: as above; conditions: U2OS Bmal1-dLuc circadian period lengthening, luminescence; for IC50: measured here: CKIdelta in vitro kinase
Outline: as §1

[5] = test system: U2OS Bmal1-dLuc circadian period lengthening, luminescence; test: as above
Outline: as §1

[6] = as above; conditions: U2OS Bmal1-dLuc circadian period lengthening, luminescence; for EC (10 h period change): measured here: 10 h period lengthening; for EC (15 h period change): measured here: 15 h period lengthening
Outline: as §1

Row | Compound | IC50 [1] | IC50 [2] | IC50 [3] | IC50 [4] | EC (5 h period change) [5] | EC (10 h period change) [6] | EC (15 h period change) [6] | EC50 ([3]; measured here: CKIalpha cell PER1 degradation) | EC50 ([4]; measured here: CKIdelta cell PER1 degradation)
1 | CC(C)n1cnc2c(NCc3ccccc3)ncnc21 | 160 µM | 29 µM | 23 µM | 21 µM | 4400 nM | 17 µM | 38 µM | – | –
2 | CC(C)n1cnc2c(NCc3cccc(C(F)(F)F)c3)ncnc21 | 52 µM | 29 µM | 5.6 µM | 8.8 µM | 1500 nM | 5.7 µM | 13 µM | 9.2 µM | 9.7 µM

From PubChem BioAssay AID493019 (Circadian Research, Kay Laboratory, University of …, 2011)
